Measured values published in article PMC10527240 (International journal of biological macromolecules, 2023).

Key:
human FATP2 = human FATP2 (Homo sapiens, UniProt O14975); assay: BODIPY-C16 FA uptake in HRPT cells stably expressing human FATP2; type: cell-based
HRPT cells = assay: Palmitate-induced lipoapoptosis by TUNEL in HRPT cells; type: cell-based, human; settings: for Effect on palmitate-induced lipoapoptosis: drug 5 μM, 2 hr, then palmitate 100 μM, 16 hr
Summary of the method: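 Immortalized human kidney proximal tubule cells were grown to near confluence on glass coverslips. They were preincubated with test compound (5 μM, 2 hr, 37°C), then albumin-complexed palmitate was added (100 μM, 16 hr, 37°C). Fixed cells were scored by TUNEL under fluorescence microscopy at 400X by blinded operators, ten random fields, one experiment. Mean ± SD; ANOVA.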

Compound | IC50 (human FATP2) | Effect on palmitate-induced lipoapoptosis (HRPT cells) | IC50 (HRPT cells; read-out: IC50 for palmitate-induced apoptosis, compound 2 hr 37° C, then palmitate 100 μM, 16 hr)
CCCCCc1cccc(CC(=O)O)c1 [PBI-4050] | > 500000 nM | – | –
Cc1ccc2c(c1)C1(NN=C(c3ccccc3)S1)C(=O)N2 (centres unmarked) [Compound 1] | – | protective | 600 nM
O=C1Nc2ccc(Br)cc2C12NN=C(c1ccccc1)S2 (centres unmarked) [Lipofermata] | – | protective | –
Grassofermata | – | increased apoptosis | –
